# Source: PubChem (several laboratories)
# HCV core dimer – HCV core protein dimerization inhibition; TR-FRET GST/Flag-core106 dimerization, 1536-well; inhibition, % at 5 µM; 300,000 compounds, 0.33% hits; AID 1899;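 active means inhibition above the mean of all tested compounds plus 3 SD, set per screening campaign, cut at about 45% in these data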
#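 Assay system: Tagged HCV core106 pair (GST and Flag) | Buffer or medium: KF-containing HEPES buffer, pH 7.45, DTT, CHAPS, BSA | Also added: Eu donor and XL665 acceptor anti-tag antibodies | Dosing: One concentration, 5 µM, in 0.5% DMSO | Timing: 4 h at 22.5 °C | Technique: TR-FRET 671 and 617 nm emission | Repeats: Singlicate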
# NS3 helicase inh – blocks Hepatitis C virus NS3 helicase unwinding. 290,000 compounds, 0.56% hits. inhibition, % at 10.9 µM. NS3 helicase DNA unwinding, Cy5 molecular beacon fluorescence;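 active means inhibition above the mean of all tested compounds plus 3 SD, set per campaign, cut at about 35% in these data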;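 further: 0% = DMSO wells and 100% = thioflavine S control wells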
#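 System: Hepatitis C virus NS3 helicase domain fragment enzyme | Reagent: Annealed dual-labelled DNA beacon duplex, ATP-started | Compound dosing: 10.9 µM single point, 0.8% DMSO | Incubation: 1 h reaction at 25 °C, ATP-initiated | Technique: Cy5 fluorescence | Evaluation: Percent inhibition from t60/t0 fluorescence ratio | Benchmarks: Low DMSO, high thioflavine S at 110 µM | Replication: Singlicate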
# EBNA-1 inh – blocks EBNA-1 binding to DNA; inhibition, % at 14.8 µM; 300,000 compounds, 0.34% hits; EBNA-1 DNA binding, fluorescence polarization; in the data active means inhibition above about 28%
# ZTA counter – counter-screen for EBNA-1 inhibitors: inhibitors of Epstein-Barr virus ZTA. P03206. ZTA-DNA binding, fluorescence polarization. inhibition, % at 11 µM. 320,000 compounds, 0.15% hits. AID 2234; in the data active means inhibition above about 33%
# Target sequence (P03206 whole entry, looked up): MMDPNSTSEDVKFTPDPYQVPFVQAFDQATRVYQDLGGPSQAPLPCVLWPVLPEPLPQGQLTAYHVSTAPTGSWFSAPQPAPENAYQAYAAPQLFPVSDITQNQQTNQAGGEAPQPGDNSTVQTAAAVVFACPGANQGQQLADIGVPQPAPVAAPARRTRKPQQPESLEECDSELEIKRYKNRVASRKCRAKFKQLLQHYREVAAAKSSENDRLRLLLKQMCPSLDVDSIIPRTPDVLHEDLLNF
# EBV gp42 block – blocks Epstein-Barr virus glycoprotein 42 binding | inhibition, % (tested at 21.74 µM) | 220,000 compounds, 0.42% hits | Q1HVG2 | Fluorescence polarization binding assay, mP read-out; in the data active means inhibition above about 50%
# MEX-5 binding – C. elegans MEX-5 TCR-2 RNA binding activity. AID 1832. 300,000 compounds, 0.38% hits. MEX-5/FITC-TCR2 RNA binding, fluorescence polarization; hits give low values. activity score (negative = inhibition of binding), % at 10 µM;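 active means inhibition past about -25% in most replicates, and total fluorescence under double the plate's negative control median, limit read from the data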;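 further: 0% = DMSO and -100% = 5 µM competing unlabeled TCR2 RNA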
# Target sequence (Q9XUB2 whole entry, looked up): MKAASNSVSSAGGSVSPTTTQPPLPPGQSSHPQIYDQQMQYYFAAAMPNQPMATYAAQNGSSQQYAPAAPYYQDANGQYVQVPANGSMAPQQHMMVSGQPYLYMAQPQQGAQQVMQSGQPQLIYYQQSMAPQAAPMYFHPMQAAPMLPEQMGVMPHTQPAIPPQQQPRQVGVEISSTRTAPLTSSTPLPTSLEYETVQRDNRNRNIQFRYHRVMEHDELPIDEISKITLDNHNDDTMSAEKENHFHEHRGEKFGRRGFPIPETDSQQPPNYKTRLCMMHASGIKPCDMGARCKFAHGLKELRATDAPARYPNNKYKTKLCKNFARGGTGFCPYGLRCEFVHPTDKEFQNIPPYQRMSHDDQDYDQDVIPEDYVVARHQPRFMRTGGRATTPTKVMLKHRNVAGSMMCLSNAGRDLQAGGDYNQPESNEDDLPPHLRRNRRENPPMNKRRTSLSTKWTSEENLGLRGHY
# NS3 hel confirm – HCV NS3 helicase inhibition, confirmation assay; shares compounds with NS3 helicase inh; NS3 helicase DNA unwinding, Cy5 molecular beacon fluorescence; inhibition, % at 10.9 µM; 1,600 compounds, 31% hits; AID 1943;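 active means inhibition above the mean of all tested compounds plus 3 SD, cutoff set per campaign, cut at about 36% in these data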
# DNA FID counter – counter-screen for HCV NS3 helicase inhibitors: DNA intercalator displacement; DNA fluorescent intercalator displacement, fluorescence; 1,600 compounds, 4% hits; AID 1945; inhibition, % at 7.9 µM; shares compounds with NS3 helicase inh; in the data active means inhibition above about 37%;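 further: 0% = vehicle and 100% = reference compound; higher means more displacement of ethidium bromide from the DNA hairpin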
# FID counter DR – counter-screen for HCV NS3 helicase inhibitors: DNA intercalator displacement dose response; shares compounds with NS3 helicase inh; fluorescent intercalator displacement from DNA, fluorescence; IC50, µM; 120 tested, under 10 active; call rule not given here
# An asterisk follows results filed as active; ? = inconclusive; / = no result shown. Compounds with a hit are over-represented: about 1.7% of the library has one in this group of screens.
SMILES,HCV core dimer,NS3 helicase inh,EBNA-1 inh,ZTA counter,EBV gp42 block,MEX-5 binding,NS3 hel confirm,DNA FID counter,others
OC(CN1CCc2ccccc2C1)c1ccccc1 (stereo unspecified),-2.1,7.6,-2.3,-13.6,4.8,-1.2,/,/,
CC(/C=N/n1c(-c2ccco2)n[nH]c1=S)=C\c1ccco1,0.5,50.7*,-0.8,-7.7,-14.7,/,-2.4,9.1,
Nn1c(Cc2cccc3ccccc23)nnc1SCc1ccc(Cl)c(Cl)c1,-1.5,-15.8,8.2,-2.1,4.7,0.2,/,/,
CCOC(=O)c1sc2ncn(/N=C/N(C)C)c(=O)c2c1C,-2.7,41.4*,5.5,-4.5,0.9,0.1,-4.7,10.9,
Cc1ccccc1-n1c(C)cc(/C=C2/C(=N)N3C(c4ccccc4)=CSC3=NC2=O)c1C,42.0,39.8*,-4.0,17.1,-64.3,3.9,8.4,-10.9,
CN(C)c1ccc(/C=C/c2ccc3c4ccccc4ccc3[n+]2-c2ccccc2)cc1,/,62.7*,/,/,-6.6,/,90.6*,101.0*,
COc1ccc(C(=O)CC(=O)C(=O)Nc2ccc([N+](=O)[O-])cc2C)cc1,1.1,36.6*,1.9,4.1,/,-0.6,-7.8,-7.3,
Cc1cc2ccccn2c1C(=O)c1ccc([N+](=O)[O-])o1,5.7,4.9,5.2,2.7,-10.9,0.0,/,/,
Cc1cccn2c(=O)c3cc(C(=O)NC4CCCCC4)c(=N)n(Cc4ccccc4)c3nc12,5.8,-18.0,1.8,-10.2,/,?,/,/,
COc1ccccc1N=Nc1ccc(O)c2ncccc12,-29.5,40.7*,-5.7,-13.7,/,-3.3,-18.9,2.8,
O=C(CN1C(=O)/C(=C/c2cccc(Br)c2)SC1=S)Nc1cccnc1,11.6,13.1,-1.0,-16.6,-13.4,-12.5,/,/,
Cc1c(C(=O)O)[nH]c2c1C(=O)CC(c1ccc(C(C)(C)C)cc1)C2 (stereo unspecified),3.4,49.1*,24.9,18.0,/,-0.7,29.5,-25.5,
COc1cccc(-c2coc3c(C)c4oc(=O)c(CC(=O)O)c(C)c4cc23)c1,1.5,44.2*,2.2,7.5,/,2.3,58.6*,-9.7,
CCCCCOc1ccc(C2C(C(=O)c3ccc(C)o3)=C(O)C(=O)N2c2cc(C)on2)cc1 (stereo unspecified),13.6,62.6*,12.4,22.6,/,0.0,162.1*,-38.8,FID counter DR=>79.4
CC(C)(C)c1ccc(C2C(C(=O)c3ccco3)=C(O)C(=O)N2CC2CCCO2)cc1 (stereo unspecified),8.8,37.5*,-3.5,8.3,/,-2.0,9.5,-12.9,
COCCNc1oc(/C=C/c2ccc(F)cc2)nc1S(=O)(=O)c1ccccc1,15.4,-20.3,3.8,-11.3,/,0.6,/,/,
Cc1cc(C)c[n+](C2=C([O-])c3ccccc3C(=O)/C2=N\S(=O)(=O)c2cccs2)c1,-18.8,-6.2,12.4,10.2,-3.9,2.4,/,/,
Cc1ccc(/C=N/NC(=O)c2nnn(-c3nonc3N)c2-c2ccc3c(c2)OCO3)s1,-2.7,17.2,-2.3,9.5,/,-3.7,/,/,
COc1cccc(C2C(C(=O)c3cccs3)=C(O)C(=O)N2c2cc(C)on2)c1 (stereo unspecified),-1.4,12.1,11.4,-8.1,30.6,-0.6,/,/,
OC(CNCCc1ccc(C(F)(F)F)cc1)COC(c1ccccc1)c1ccccc1 (stereo unspecified),-21.7,-36.1,-12.6,-0.2,/,-2.5,/,/,
COc1ccc(NC(=O)c2c[nH]n3c(=O)cc(C4CCN(C(=O)OC(C)(C)C)CC4)nc23)cc1Cl,21.6,36.4*,0.4,-6.4,1.4,-0.5,52.5*,-28.1,
CCOC(=O)C1=C(c2ccccc2)N=c2s/c(=C\c3ccco3)c(=O)n2C1c1cccs1 (stereo unspecified),68.9*,47.6*,2.4,1.7,-22.9,-3.2,24.3,-2.1,
Cc1cc2nc3ccc(=[N+](C)C)cc-3sc2cc1N,/,57.7*,/,/,-7.7,-47.9*,77.6*,107.0*,
O=C(CSc1nc2scc(-c3ccco3)c2c(=O)n1-c1ccccc1)NCC1CCCO1 (stereo unspecified),14.0,85.5*,13.6,-11.4,7.6,2.2,15.2,-44.9,
O=C(CSc1n[nH]c(=O)[nH]c1=O)NCC1CCCCC1,-6.9,6.0,-2.2,1.6,4.6,-0.5,/,/,
SMILES,HCV core dimer,NS3 helicase inh,EBNA-1 inh,ZTA counter,EBV gp42 block,MEX-5 binding,NS3 hel confirm,DNA FID counter,others
Cc1[nH]c2ccccc2c1C(=O)COC(=O)c1ccc[n+]([O-])c1,1.4,45.6*,2.5,10.1,-14.8,-1.2,-13.9,-2.5,
Cc1oc2c(CN3CCC(C)CC3)c(O)ccc2c(=O)c1-c1ccccc1,5.9,0.9,7.8,-6.5,/,-0.7,/,/,
O=C(NCc1ccccc1)c1ccc(S(=O)(=O)NCc2ccco2)cc1,-0.8,-6.2,-9.8,-13.1,/,-0.6,/,/,
CCc1ccc(O)c(N=Cc2ccccc2O)c1,-7.0,9.9,8.0,8.0,-41.1,0.6,/,/,
COc1cc(/C=C(\C#N)C(=O)Nc2ccc(C(=O)O)cc2)ccc1OC(=O)c1cccc(F)c1,-2.7,47.5*,6.8,-18.8,/,-0.2,63.1*,-24.3,
CCCn1c(C(O)c2cccc(OC)c2)nc2ccccc21 (stereo unspecified),/,41.9*,/,/,/,1.1,-15.8,0.1,
Cc1ccc(C)c(Nc2nc(-c3ccncc3)nc3ccccc23)c1,0.2,-10.7,11.4,9.8,/,2.0,/,/,
CCOc1ccc(C(=O)CCC(=O)N2CCN(S(=O)(=O)c3cccc(F)c3)CC2)cc1,/,/,/,5.1,/,/,/,/,
CC(=O)c1cc(C)ccc1OC(=O)c1ccncc1,-2.5,2.6,5.3,3.2,/,0.8,/,/,
O=C(O)c1cccc(-n2cccc2/C=C2/NC(=O)N(c3cccc(Cl)c3)C2=O)c1,-4.7,32.0,-7.8,-5.4,-25.4,/,/,/,
COc1ccccc1N1CCN(C(=O)CSc2nc(C)c(Cc3ccccc3)c(=O)[nH]2)CC1,6.5,41.4*,-5.0,-4.9,4.3,1.0,-18.5,-42.7,
CCOC(=O)/C=c1\s/c(=C(\C#N)C(=O)OCC)n(-c2ccccc2)c1=O,10.5,57.3*,6.0,5.3,-61.5,12.4,-8.6,-9.8,
